Laboratory results: ChEMBL document CHEMBL1124107, “Antihypertensive thiadiazoles. 1. Synthesis of some 2-aryl-5-hydrazino-1,3,4-thiadiazoles with vasodilator activity” (1988)
Active and inactive are the calls of the source. No cut-off for these calls is given here.

Key:
Rattus norvegicus [1] = experiment: Maximum percentage reduction in mean blood pressure and heart rate in metacorticoid (DOCA) hypertensive rats at a standard oral dose of 50 mg/kg; type: functional
Outline: (§1)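 DOCA hypertensive rats, n = 3-5. Food removed 18 h before oral dosing; ip injections given to unstarved animals. Blood pressure recorded by pressure transducer under minimal restraint, twice before dosing with drug or isotonic saline vehicle, then at 1, 2, 3, 5 and 22 h. MABP taken as diastolic plus one-third pulse pressure.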

Rattus norvegicus [2] = experiment: Increase in diastolic blood pressure for 0.1 ug/kg intravenous dosing of noradrenaline in pithed rats; type: functional, Artery
Outline: (§2)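 Male rats (200-300 g) pretreated ip with drug or isotonic saline, groups of five, 1 or 2 h before pithing. Halothane anesthesia, tracheal cannulation, CNS destroyed via left orbit and spinal cord, artificial respiration with room air at 50 strokes/min. Pressor responses to iv noradrenaline (0.1-1.0 ug/kg), iv angiotensin (0.03-0.3 ug/kg), or whole sympathetic outflow stimulation.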

Rattus norvegicus [3] = species on record: Rattus norvegicus; experiment: Increase in diastolic blood pressure for 3 Htz electrical stimulation in the pithed rats; type: functional, Artery; outline: as §2
Rattus norvegicus [4] = experiment: Increase in diastolic blood pressure for 0.1 ug/kg intravenous dosing of angiotensin in pithed rats; type: functional, Artery; outline: as §2
Rattus norvegicus [5] = experiment: Increase in diastolic blood pressure for 0.3 ug/kg intravenous dosing of noradrenaline in pithed rats; type: functional, Artery; outline: as §2
Rattus norvegicus [6] = experiment: Maximum percentage reduction in mean blood pressure and heart rate in metacorticoid (DOCA) hypertensive rats at a standard oral dose of 25 mg/kg; type: functional; outline: as §1
Rattus norvegicus [7] = experiment: Increase in diastolic blood pressure for 0.3 ug/kg intravenous dosing of angiotensin in pithed rats; type: functional, Artery; outline: as §2
Rattus norvegicus [8] = species on record: Rattus norvegicus; experiment: Increase in diastolic blood pressure for 6 Htz electrical stimulation in the pithed rats; type: functional, Artery; outline: as §2
Rattus norvegicus [9] = experiment: Increase in diastolic blood pressure for 0.03 ug/kg intravenous dosing of angiotensin in pithed rats; type: functional, Artery; outline: as §2
Rattus norvegicus [10] = experiment: Increase in diastolic blood pressure for 1.0 ug/kg intravenous dosing of noradrenaline in pithed rats; type: functional, Artery; outline: as §2
Rattus norvegicus [11] = species on record: Rattus norvegicus; experiment: Increase in diastolic blood pressure for 1 Htz electrical stimulation in the pithed rats; type: functional, Artery; outline: as §2
Rattus norvegicus [12] = experiment: Maximum percentage reduction in mean blood pressure in metacorticoid (DOCA) hypertensive rats at a standard oral dose of 100 mg/kg; type: functional; outline: as §1
Rattus norvegicus [13] = experiment: Maximum percentage reduction in mean blood pressure and heart rate in metacorticoid (DOCA) hypertensive rats at a standard oral dose of 100 mg/kg
Rattus norvegicus [14] = experiment: Increase in diastolic blood pressure at 0.1 ug/kg intravenous dosing of angiotensin in pithed rats; type: functional, Artery; outline: as §2
Rattus norvegicus [15] = species on record: Rattus norvegicus; experiment: Increase in diastolic blood pressure at 6 Htz electrical stimulation in the pithed rats; type: functional, Artery; outline: as §2
Rattus norvegicus [16] = species on record: Rattus norvegicus; experiment: Increase in diastolic blood pressure at 1 Htz electrical stimulation in the pithed rats; type: functional, Artery; outline: as §2
Rattus norvegicus [17] = experiment: Increase in diastolic blood pressure at 0.03 ug/kg intravenous dosing of angiotensin in pithed rats; type: functional, Artery; outline: as §2
Rattus norvegicus [18] = experiment: Increase in diastolic blood pressure at 0.3 ug/kg intravenous dosing of noradrenaline in pithed rats; type: functional, Artery; outline: as §2
Rattus norvegicus [19] = experiment: Maximum percentage reduction in mean blood pressure in metacorticoid (DOCA) hypertensive rats at a standard oral dose of 25 mg/kg; type: functional; outline: as §1
Rattus norvegicus [20] = experiment: Increase in diastolic blood pressure at 0.3 ug/kg intravenous dosing of angiotensin in pithed rats; type: functional, Artery; outline: as §2
Rattus norvegicus [21] = species on record: Rattus norvegicus; experiment: Increase in diastolic blood pressure at 3 Htz electrical stimulation in the pithed rats; type: functional, Artery; outline: as §2
Rattus norvegicus [22] = experiment: Increase in diastolic blood pressure at 1.0 ug/kg intravenous dosing of noradrenaline in pithed rats; type: functional, Artery; outline: as §2
Rattus norvegicus [23] = experiment: Maximum percentage reduction in mean blood pressure in metacorticoid (DOCA) hypertensive rats at a standard oral dose of 50 mg/kg; type: functional; outline: as §1
Rattus norvegicus [24] = experiment: Increase in diastolic blood pressure at 0.1 ug/kg intravenous dosing of noradrenaline in pithed rats; type: functional, Artery; outline: as §2
Rattus norvegicus [25] = experiment: Maximum percentage reduction in mean blood pressure in metacorticoid (DOCA) hypertensive rats at standard intraperitoneal dose of 100 mg/kg; type: functional; settings: route oral, in the assay text read “oral” for “intraperitoneal”; outline: as §1
Rattus norvegicus [26] = experiment: Maximum percentage reduction in mean blood pressure and heart rate in metacorticoid (DOCA) hypertensive rats at a standard oral dose of 100 mg/kg; IA = Inactive, Maximum percentage fall in MABP <10%; type: functional, organism-based; design: dose 100 mg/kg; outline: as §1
Rattus norvegicus [27] = experiment: Maximum percentage reduction in mean blood pressure and heart rate in metacorticoid (DOCA) hypertensive rats at a standard intraperitoneal dose of 100 mg/kg; type: functional; settings: route oral, in the assay text read “oral” for “intraperitoneal”; outline: as §1

Cc1ccccc1-c1nnc(NN)s1.Cl
Reduction (Rattus norvegicus [1]): 48%
Increase in blood pressure (Rattus norvegicus [2]): 10 mmHg
Increase in blood pressure (Rattus norvegicus [3]): 32 mmHg
Increase in blood pressure (Rattus norvegicus [4]): 28 mmHg
Increase in blood pressure (Rattus norvegicus [5]): 16 mmHg
Reduction (Rattus norvegicus [6]): 33%
Increase in blood pressure (Rattus norvegicus [7]): 50 mmHg
Increase in blood pressure (Rattus norvegicus [8]): 41 mmHg
Increase in blood pressure (Rattus norvegicus [9]): 12 mmHg
Increase in blood pressure (Rattus norvegicus [10]): 29 mmHg
Increase in blood pressure (Rattus norvegicus [11]): 16 mmHg

Cc1ccc(-c2nnc(NN)s2)cc1C.Cl
Reduction (Rattus norvegicus [12]): 22%

CSc1ccccc1-c1nnc(NN)s1.Cl
Reduction (Rattus norvegicus [12]): 41%

Nc1cc(N2CCCCC2)nc(N)[n+]1[O-] [MINOXIDIL]
Increase in blood pressure (Rattus norvegicus [2]): 10 mmHg
Increase in blood pressure (Rattus norvegicus [3]): 25 mmHg
Increase in blood pressure (Rattus norvegicus [4]): 13 mmHg
Increase in blood pressure (Rattus norvegicus [5]): 25 mmHg
Reduction (Rattus norvegicus [13]): 42%
Increase in blood pressure (Rattus norvegicus [7]): 25 mmHg
Increase in blood pressure (Rattus norvegicus [8]): 31 mmHg
Increase in blood pressure (Rattus norvegicus [9]): 6 mmHg
Increase in blood pressure (Rattus norvegicus [10]): 45 mmHg
Increase in blood pressure (Rattus norvegicus [11]): 9 mmHg

C[S+]([O-])c1ccccc1-c1nnc(NN)s1.Cl (stereo not given)
Increase in blood pressure (Rattus norvegicus [14]): 11 mmHg
Increase in blood pressure (Rattus norvegicus [15]): 47 mmHg
Increase in blood pressure (Rattus norvegicus [16]): 19 mmHg
Increase in blood pressure (Rattus norvegicus [17]): 4 mmHg
Increase in blood pressure (Rattus norvegicus [18]): 10 mmHg
Reduction (Rattus norvegicus [19]): 31%
Increase in blood pressure (Rattus norvegicus [20]): 29 mmHg
Increase in blood pressure (Rattus norvegicus [21]): 34 mmHg
Increase in blood pressure (Rattus norvegicus [22]): 21 mmHg
Reduction (Rattus norvegicus [23]): 45%
Increase in blood pressure (Rattus norvegicus [24]): 6 mmHg

Cc1ccc(-c2nnc(NN)s2)c(C)c1.Cl
Reduction (Rattus norvegicus [12]): 61%

Cl.NNc1nnc(-c2ccccc2-c2ccccc2)s1
Reduction (Rattus norvegicus [12]): 18%

Cl.NNc1nnc(-c2cccc(O)c2)s1
Reduction (Rattus norvegicus [12]): 16%

NNc1nncc2ccccc12 [HYDRALAZINE]
Increase in blood pressure (Rattus norvegicus [2]): 8 mmHg
Increase in blood pressure (Rattus norvegicus [3]): 42 mmHg
Increase in blood pressure (Rattus norvegicus [4]): 21 mmHg
Increase in blood pressure (Rattus norvegicus [5]): 15 mmHg
Increase in blood pressure (Rattus norvegicus [7]): 38 mmHg
Increase in blood pressure (Rattus norvegicus [8]): 54 mmHg
Increase in blood pressure (Rattus norvegicus [9]): 8 mmHg
Increase in blood pressure (Rattus norvegicus [10]): 28 mmHg
Increase in blood pressure (Rattus norvegicus [11]): 28 mmHg

Cl.NNc1nnc(-c2ccc(Cl)c(Cl)c2)s1
Reduction (Rattus norvegicus [12]): 17%

Cl.NNc1nnc(-c2ccc(Cl)cc2)s1
Reduction (Rattus norvegicus [25]): 28%

Cl.NNc1nnc(-c2cccc(C(F)(F)F)c2)s1
Reduction (Rattus norvegicus [12]): 21%

Cc1ccsc1-c1nnc(NN)s1.Cl
Reduction (Rattus norvegicus [12]): 48%

Cc1cc(C)cc(-c2nnc(NN)s2)c1.Cl
Reduction (Rattus norvegicus [12]): 18%

Cc1cccc(-c2nnc(NN)s2)c1C.Cl
Reduction (Rattus norvegicus [12]): 50%

CC(C)(C)c1ccccc1-c1nnc(NN)s1
Reduction (Rattus norvegicus [12]): 58%

CCCCCCOc1ccccc1-c1nnc(NN)s1
Reduction (Rattus norvegicus [26]): inactive

Cc1cccc(C)c1-c1nnc(NN)s1.Cl
Reduction (Rattus norvegicus [12]): 54%

Cl.NNc1nnc(-c2ccc(C(F)(F)F)cc2)s1
Reduction (Rattus norvegicus [12]): 21%

Cl.NNc1nnc(-c2ccccc2F)s1
Reduction (Rattus norvegicus [12]): 31%

COc1cccc(-c2nnc(NN)s2)c1.Cl
Reduction (Rattus norvegicus [12]): 18%

Cl.NNc1nnc(-c2cccc(Cl)c2)s1
Reduction (Rattus norvegicus [12]): 20%

Cl.NNc1nnc(-c2ccsc2)s1
Reduction (Rattus norvegicus [12]): 33%

Cl.NNc1nnc(-c2ccccc2I)s1
Reduction (Rattus norvegicus [12]): 58%
Reduction (Rattus norvegicus [23]): 24%

COc1cc2nc(N3CCN(C(=O)c4ccco4)CC3)nc(N)c2cc1OC [PRAZOSIN]
Increase in blood pressure (Rattus norvegicus [2]): 23 mmHg
Increase in blood pressure (Rattus norvegicus [3]): 26 mmHg
Increase in blood pressure (Rattus norvegicus [4]): 45 mmHg
Increase in blood pressure (Rattus norvegicus [5]): 32 mmHg
Increase in blood pressure (Rattus norvegicus [7]): 67 mmHg
Increase in blood pressure (Rattus norvegicus [8]): 31 mmHg
Increase in blood pressure (Rattus norvegicus [9]): 30 mmHg
Increase in blood pressure (Rattus norvegicus [10]): 49 mmHg
Increase in blood pressure (Rattus norvegicus [11]): 18 mmHg

Cc1cc(F)ccc1-c1nnc(NN)s1.Cl
Reduction (Rattus norvegicus [12]): 58%

Cc1ccc(-c2nnc(NN)s2)cc1.Cl
Reduction (Rattus norvegicus [12]): 28%

CCCOc1ccccc1-c1nnc(NN)s1.Cl
Reduction (Rattus norvegicus [12]): 46%

NNc1nnc(-c2ccco2)s1
Reduction (Rattus norvegicus [12]): 39%

NNc1nnc(-c2c(Cl)cccc2Cl)s1
Reduction (Rattus norvegicus [12]): 50%

COc1ccccc1-c1nnc(NN)s1.Cl
Reduction (Rattus norvegicus [12]): 46%
Reduction (Rattus norvegicus [23]): 39%

Cl.NNc1nnc(-c2ccccc2Cl)s1
Reduction (Rattus norvegicus [12]): 21%

Cl.NNc1nnc(-c2cccs2)s1
Reduction (Rattus norvegicus [12]): 35%

Cc1cccc(-c2nnc(NN)s2)c1.Cl
Reduction (Rattus norvegicus [12]): 29%

Cl.NNc1nnc(-c2ccccc2C(F)(F)F)s1
Reduction (Rattus norvegicus [12]): 49%
Reduction (Rattus norvegicus [23]): 33%

CCc1ccccc1-c1nnc(NN)s1.Cl
Increase in blood pressure (Rattus norvegicus [14]): 6 mmHg
Increase in blood pressure (Rattus norvegicus [15]): 32 mmHg
Increase in blood pressure (Rattus norvegicus [16]): 14 mmHg
Increase in blood pressure (Rattus norvegicus [17]): 2 mmHg
Increase in blood pressure (Rattus norvegicus [18]): 14 mmHg
Reduction (Rattus norvegicus [19]): 42%
Increase in blood pressure (Rattus norvegicus [20]): 25 mmHg
Increase in blood pressure (Rattus norvegicus [21]): 25 mmHg
Increase in blood pressure (Rattus norvegicus [22]): 22 mmHg
Reduction (Rattus norvegicus [23]): 54%
Increase in blood pressure (Rattus norvegicus [24]): 8 mmHg

Cc1ccc(F)cc1-c1nnc(NN)s1.Cl
Reduction (Rattus norvegicus [12]): 63%

Cc1ccc(C)c(-c2nnc(NN)s2)c1.Cl
Reduction (Rattus norvegicus [12]): 50%

CCC[S+]([O-])c1ccccc1-c1nnc(NN)s1.Cl (stereo not given)
Reduction (Rattus norvegicus [12]): 48%

Cl.NNc1nnc(-c2ccccc2[N+](=O)[O-])s1
Reduction (Rattus norvegicus [12]): 26%

Cl.NNc1nnc(-c2ccccc2)s1
Reduction (Rattus norvegicus [12]): 42%

Cl.NNc1nnc(-c2ccccc2Br)s1
Reduction (Rattus norvegicus [12]): 48%

Cl.NNc1nnc(-c2ccccn2)s1
Reduction (Rattus norvegicus [12]): 21%

Cl.NNc1nnc(-c2cccc3ccccc23)s1
Reduction (Rattus norvegicus [12]): 26%

COc1cccc(OC)c1-c1nnc(NN)s1.Cl
Reduction (Rattus norvegicus [12]): 33%

COc1ccc(Cl)c(OC)c1-c1nnc(NN)s1.Cl
Reduction (Rattus norvegicus [12]): 53%

COc1ccc(-c2nnc(NN)s2)cc1OC.Cl
Reduction (Rattus norvegicus [27]): 24%
